Laboratory results taken from ChEMBL document CHEMBL1137629, “Antiproliferative effect of dihydroxyacetone on Trypanosoma brucei bloodstream forms: cell cycle progression, subcellular alterations, and cell death” (Antimicrob Agents Chemother, 2007).
The source made the active and inactive calls. No cut-off for these calls is given here.

Key:
[1] = tested on: Trypanosoma brucei; test: Induction of apoptosis-like programmed cell death in Trypanosoma brucei bloodstream form assessed as loss of mitochondrial-membrane potential at 100 nM after 24 hrs by TMRE staining; type: functional
Summary of the method: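 T. brucei MITat 1.2 (EATRO 427) bloodstream forms were grown axenically at 37°C, 5% CO₂ and exposed to DHA for 24 h. Cells at 10⁶/ml were stained with 25 nM TMRE in culture medium for 30 min at 37°C and read at once by flow cytometry. Depolarization control: valinomycin 100 nM. Lower fluorescence signifies lost membrane potential.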

[2] = tested on: Trypanosoma brucei; test: Trypanocidal activity against Trypanosoma brucei bloodstream form assessed as induction of autophagy at 5 uM after 24 hrs by transmission electron microscopy; type: functional, organism-based
Summary of the method: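 Autophagy positive control. Bloodstream forms treated with 5 μM rapamycin (from a 50 mM ethanol stock), processed by glutaraldehyde/osmium fixation, uranyl acetate staining, resin embedding and sectioning for transmission electron microscopy.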

| SMILES | Activity [1] [%] | Activity [2] |
| --- | --- | --- |
| CC(C)[C@@H]1NC(=O)[C@H](C)OC(=O)[C@@H](C(C)C)NC(=O)[C@@H](C(C)C)OC(=O)[C@H](C(C)C)NC(=O)[C@H](C)OC(=O)[C@@H](C(C)C)NC(=O)[C@@H](C(C)C)OC(=O)[C@H](C(C)C)NC(=O)[C@H](C)OC(=O)[C@@H](C(C)C)NC(=O)[C@@H](C(C)C)OC1=O [VALINOMYCIN] | 97.3 |  |
| CO[C@H]1C[C@@H]2CC[C@@H](C)[C@@](O)(O2)C(=O)C(=O)N2CCCC[C@H]2C(=O)O[C@H]([C@H](C)C[C@@H]2CC[C@@H](O)[C@H](OC)C2)CC(=O)[C@H](C)/C=C(\C)[C@@H](O)[C@@H](OC)C(=O)[C@H](C)C[C@H](C)/C=C/C=C/C=C/1C |  | Active |
